# In ChEMBL document CHEMBL4312042, “In Silico Discovery of JMJD6 Inhibitors for Cancer Treatment” (ACS Med Chem Lett, 2019):
# Activity calls are given as the source filed them. The calls are words filed in the database; no cut-off is given here.
# Experiments:
# [1] = target: T1, Bifunctional arginine demethylase and lysyl-hydroxylase JMJD6 (Homo sapiens, UniProt Q6NYC1); assay: Inhibition of His-tagged JMJD6 (unknown origin) expressed in Escherichia coli BL21 (DE3) assessed as increase in H4 arginine 3 symmetrical dimethylation (H4R3me2s) content at 10 uM using core histone as substrate preincubated with enzyme for 10 mins followed by incubation with substrate for 1 hr by immunoblotting analysis
# In short: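 Purified bacterially expressed JMJD6 incubated with core histones, with or without compound at 10 μM; product analysed by immunoblot for H4R3me2s with total histone H4 probed alongside.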
# [2] = target: T1, Bifunctional arginine demethylase and lysyl-hydroxylase JMJD6; assay: Inhibition of JMJD6 in human HeLa cells assessed as H4R3me2S level at 10 uM incubated for 6 hrs by immunoblotting analysis; assay type: cell-based
# In short: (§1)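 HeLa cells treated with or without compound at 10 μM for 6 h; lysates immunoblotted for H4R3me2s and HSP70R469me1.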
# [3] = target: T1, Bifunctional arginine demethylase and lysyl-hydroxylase JMJD6; assay: Binding affinity to immobilized His-tagged JMJD6 (unknown origin) expressed in Escherichia coli BL21 (DE3) by biacore-binding assay
# [4] = target: T2, Lysine-specific demethylase 4C (Homo sapiens) (UniProt Q9H3R0); assay: (§2) Inhibition of Flag-tagged KDM4C (unknown origin) expressed in Escherichia coli BL21 (DE3) assessed as formaldehyde release using core histone as substrate preincubated with enzyme for 10 mins followed by incubation with substrate for 1 hr measured following 2 hrs incubation with ammonium acetate/acetoacetanilide by fluorescence based analysis
# T2 sequence (whole entry): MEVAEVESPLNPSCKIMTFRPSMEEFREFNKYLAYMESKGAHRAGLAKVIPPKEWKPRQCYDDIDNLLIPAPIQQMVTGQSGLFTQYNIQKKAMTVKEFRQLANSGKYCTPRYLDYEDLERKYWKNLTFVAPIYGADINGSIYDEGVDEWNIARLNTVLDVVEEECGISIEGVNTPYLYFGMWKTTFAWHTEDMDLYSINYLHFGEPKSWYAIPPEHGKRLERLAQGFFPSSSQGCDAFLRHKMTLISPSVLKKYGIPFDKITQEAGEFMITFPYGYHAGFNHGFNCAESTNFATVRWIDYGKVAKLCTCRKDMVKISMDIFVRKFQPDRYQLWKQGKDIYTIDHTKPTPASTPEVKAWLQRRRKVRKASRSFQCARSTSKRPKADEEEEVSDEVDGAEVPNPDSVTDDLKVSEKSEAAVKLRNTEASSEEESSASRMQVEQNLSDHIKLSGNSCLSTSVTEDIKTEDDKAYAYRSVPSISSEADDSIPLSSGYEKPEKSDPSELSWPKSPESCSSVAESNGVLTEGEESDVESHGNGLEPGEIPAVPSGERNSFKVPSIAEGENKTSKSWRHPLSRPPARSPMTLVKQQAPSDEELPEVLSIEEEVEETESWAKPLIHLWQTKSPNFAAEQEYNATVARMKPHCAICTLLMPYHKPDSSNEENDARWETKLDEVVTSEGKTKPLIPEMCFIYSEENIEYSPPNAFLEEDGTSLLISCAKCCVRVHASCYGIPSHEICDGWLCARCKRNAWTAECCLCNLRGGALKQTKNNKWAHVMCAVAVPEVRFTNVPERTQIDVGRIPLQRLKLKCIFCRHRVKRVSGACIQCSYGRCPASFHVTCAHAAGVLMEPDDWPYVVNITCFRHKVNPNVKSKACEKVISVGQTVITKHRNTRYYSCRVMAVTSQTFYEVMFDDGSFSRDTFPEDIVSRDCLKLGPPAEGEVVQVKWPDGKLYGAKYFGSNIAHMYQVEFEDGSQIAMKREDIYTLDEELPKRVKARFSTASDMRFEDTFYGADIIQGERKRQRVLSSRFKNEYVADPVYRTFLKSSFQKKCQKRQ
# [5] = target: T1, Bifunctional arginine demethylase and lysyl-hydroxylase JMJD6; assay: Inhibition of His-tagged JMJD6 (unknown origin) expressed in Escherichia coli BL21 (DE3) assessed as decrease in demethylase activity by measuring release of formaldehyde using core histone as substrate preincubated with enzyme for 10 mins followed by incubation with substrate for 1 hr measured following 2 hrs incubation with ammonium acetate/acetoacetanilide by fluorescence based analysis
# In short: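 Bacterially expressed, purified JMJD6 mixed with core histones, with or without inhibitor across a concentration series; demethylation read as formaldehyde release; IC50 derived from the series; experiment run three times.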
# [6] = target: T1, Bifunctional arginine demethylase and lysyl-hydroxylase JMJD6; assay: Inhibition of JMJD6 in human HeLa cells assessed as increase in HSP70R469me1 level at 10 uM incubated for 6 hrs by immunoblotting analysis; assay type: cell-based; in short: as §1
# L02 = assay: Cytotoxicity in human LO2 cells assessed as reduction in cell proliferation incubated for 72 hrs by CellTiter 96 AQueous one solution cell proliferation assay; assay type: cell-based; details: l02, 72 h
# [7] = target: Histone lysine demethylase PHF8 (Homo sapiens) (UniProt Q9UPP1); assay: as §2, with “PHF8” for “KDM4C”
# Chain of Histone lysine demethylase PHF8 (Homo sapiens) (Q9UPP1 whole entry): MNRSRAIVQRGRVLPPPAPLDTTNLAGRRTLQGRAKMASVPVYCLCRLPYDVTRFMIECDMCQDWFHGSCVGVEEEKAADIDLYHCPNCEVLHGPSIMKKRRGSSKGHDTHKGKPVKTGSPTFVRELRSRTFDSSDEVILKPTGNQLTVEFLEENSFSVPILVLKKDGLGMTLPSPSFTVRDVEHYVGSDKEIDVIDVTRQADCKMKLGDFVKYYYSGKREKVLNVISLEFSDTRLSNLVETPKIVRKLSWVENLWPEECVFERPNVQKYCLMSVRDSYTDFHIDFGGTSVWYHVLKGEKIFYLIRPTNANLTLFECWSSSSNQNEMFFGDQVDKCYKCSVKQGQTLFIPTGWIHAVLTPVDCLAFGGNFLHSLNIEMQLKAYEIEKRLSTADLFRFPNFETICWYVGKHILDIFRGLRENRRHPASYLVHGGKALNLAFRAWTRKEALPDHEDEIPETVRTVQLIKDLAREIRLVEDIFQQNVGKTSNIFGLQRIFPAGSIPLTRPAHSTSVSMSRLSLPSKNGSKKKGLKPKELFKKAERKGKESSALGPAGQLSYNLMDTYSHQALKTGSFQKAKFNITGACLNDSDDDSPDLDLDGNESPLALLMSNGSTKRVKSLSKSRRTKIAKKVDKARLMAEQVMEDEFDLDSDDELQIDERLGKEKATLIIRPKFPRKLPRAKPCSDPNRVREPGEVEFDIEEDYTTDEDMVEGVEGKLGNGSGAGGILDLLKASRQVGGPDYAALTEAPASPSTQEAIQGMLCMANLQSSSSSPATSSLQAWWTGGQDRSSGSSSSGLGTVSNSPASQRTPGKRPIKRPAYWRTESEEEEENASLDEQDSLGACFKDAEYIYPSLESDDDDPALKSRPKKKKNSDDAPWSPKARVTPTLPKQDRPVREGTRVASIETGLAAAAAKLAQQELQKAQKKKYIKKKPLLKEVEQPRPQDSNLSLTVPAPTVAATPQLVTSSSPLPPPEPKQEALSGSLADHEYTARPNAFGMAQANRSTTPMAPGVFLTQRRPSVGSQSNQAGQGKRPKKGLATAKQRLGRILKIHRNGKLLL
# [8] = target: T3, Lysine-specific demethylase 3A (Homo sapiens) (UniProt Q9Y4C1); assay: as §2, with “KDM3A” for “KDM4C”
# T3 sequence (whole entry): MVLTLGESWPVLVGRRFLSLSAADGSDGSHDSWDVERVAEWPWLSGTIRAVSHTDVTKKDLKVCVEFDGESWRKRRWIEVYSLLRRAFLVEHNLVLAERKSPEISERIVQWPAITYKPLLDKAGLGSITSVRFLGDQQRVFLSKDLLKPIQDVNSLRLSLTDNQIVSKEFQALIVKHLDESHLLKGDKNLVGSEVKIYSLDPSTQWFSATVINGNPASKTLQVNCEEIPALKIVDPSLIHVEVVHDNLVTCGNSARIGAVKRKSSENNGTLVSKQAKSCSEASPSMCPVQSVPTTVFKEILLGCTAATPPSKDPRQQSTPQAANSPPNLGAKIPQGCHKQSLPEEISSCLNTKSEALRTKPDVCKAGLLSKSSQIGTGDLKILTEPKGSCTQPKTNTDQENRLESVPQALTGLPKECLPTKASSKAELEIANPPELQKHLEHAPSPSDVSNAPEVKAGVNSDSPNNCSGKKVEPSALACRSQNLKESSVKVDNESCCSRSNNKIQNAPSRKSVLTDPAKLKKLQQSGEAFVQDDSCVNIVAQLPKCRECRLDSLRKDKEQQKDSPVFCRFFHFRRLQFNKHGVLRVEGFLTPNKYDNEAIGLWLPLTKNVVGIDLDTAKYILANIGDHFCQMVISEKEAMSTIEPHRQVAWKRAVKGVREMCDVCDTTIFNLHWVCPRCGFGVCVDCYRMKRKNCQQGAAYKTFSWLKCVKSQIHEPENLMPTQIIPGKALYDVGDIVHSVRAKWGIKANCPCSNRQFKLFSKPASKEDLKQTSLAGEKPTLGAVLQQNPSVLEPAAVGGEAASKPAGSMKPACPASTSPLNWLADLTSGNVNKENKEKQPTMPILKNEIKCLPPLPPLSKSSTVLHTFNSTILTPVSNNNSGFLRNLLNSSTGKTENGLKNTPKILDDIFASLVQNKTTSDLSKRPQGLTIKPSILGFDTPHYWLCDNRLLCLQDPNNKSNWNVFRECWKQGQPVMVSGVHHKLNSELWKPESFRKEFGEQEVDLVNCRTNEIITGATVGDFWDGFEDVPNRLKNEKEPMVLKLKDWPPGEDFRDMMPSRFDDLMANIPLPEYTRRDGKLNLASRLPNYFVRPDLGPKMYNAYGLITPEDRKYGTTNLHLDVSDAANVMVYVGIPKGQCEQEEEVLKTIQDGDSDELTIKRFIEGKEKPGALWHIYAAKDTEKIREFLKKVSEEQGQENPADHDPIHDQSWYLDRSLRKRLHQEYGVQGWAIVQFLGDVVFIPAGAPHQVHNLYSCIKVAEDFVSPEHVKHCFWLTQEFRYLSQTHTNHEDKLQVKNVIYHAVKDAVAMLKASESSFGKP
# [9] = target: Lysine-specific demethylase 5C (Homo sapiens) (UniProt P41229); assay: as §2, with “KDM5C” for “KDM4C”
# Chain of Lysine-specific demethylase 5C (Homo sapiens) (P41229 whole entry): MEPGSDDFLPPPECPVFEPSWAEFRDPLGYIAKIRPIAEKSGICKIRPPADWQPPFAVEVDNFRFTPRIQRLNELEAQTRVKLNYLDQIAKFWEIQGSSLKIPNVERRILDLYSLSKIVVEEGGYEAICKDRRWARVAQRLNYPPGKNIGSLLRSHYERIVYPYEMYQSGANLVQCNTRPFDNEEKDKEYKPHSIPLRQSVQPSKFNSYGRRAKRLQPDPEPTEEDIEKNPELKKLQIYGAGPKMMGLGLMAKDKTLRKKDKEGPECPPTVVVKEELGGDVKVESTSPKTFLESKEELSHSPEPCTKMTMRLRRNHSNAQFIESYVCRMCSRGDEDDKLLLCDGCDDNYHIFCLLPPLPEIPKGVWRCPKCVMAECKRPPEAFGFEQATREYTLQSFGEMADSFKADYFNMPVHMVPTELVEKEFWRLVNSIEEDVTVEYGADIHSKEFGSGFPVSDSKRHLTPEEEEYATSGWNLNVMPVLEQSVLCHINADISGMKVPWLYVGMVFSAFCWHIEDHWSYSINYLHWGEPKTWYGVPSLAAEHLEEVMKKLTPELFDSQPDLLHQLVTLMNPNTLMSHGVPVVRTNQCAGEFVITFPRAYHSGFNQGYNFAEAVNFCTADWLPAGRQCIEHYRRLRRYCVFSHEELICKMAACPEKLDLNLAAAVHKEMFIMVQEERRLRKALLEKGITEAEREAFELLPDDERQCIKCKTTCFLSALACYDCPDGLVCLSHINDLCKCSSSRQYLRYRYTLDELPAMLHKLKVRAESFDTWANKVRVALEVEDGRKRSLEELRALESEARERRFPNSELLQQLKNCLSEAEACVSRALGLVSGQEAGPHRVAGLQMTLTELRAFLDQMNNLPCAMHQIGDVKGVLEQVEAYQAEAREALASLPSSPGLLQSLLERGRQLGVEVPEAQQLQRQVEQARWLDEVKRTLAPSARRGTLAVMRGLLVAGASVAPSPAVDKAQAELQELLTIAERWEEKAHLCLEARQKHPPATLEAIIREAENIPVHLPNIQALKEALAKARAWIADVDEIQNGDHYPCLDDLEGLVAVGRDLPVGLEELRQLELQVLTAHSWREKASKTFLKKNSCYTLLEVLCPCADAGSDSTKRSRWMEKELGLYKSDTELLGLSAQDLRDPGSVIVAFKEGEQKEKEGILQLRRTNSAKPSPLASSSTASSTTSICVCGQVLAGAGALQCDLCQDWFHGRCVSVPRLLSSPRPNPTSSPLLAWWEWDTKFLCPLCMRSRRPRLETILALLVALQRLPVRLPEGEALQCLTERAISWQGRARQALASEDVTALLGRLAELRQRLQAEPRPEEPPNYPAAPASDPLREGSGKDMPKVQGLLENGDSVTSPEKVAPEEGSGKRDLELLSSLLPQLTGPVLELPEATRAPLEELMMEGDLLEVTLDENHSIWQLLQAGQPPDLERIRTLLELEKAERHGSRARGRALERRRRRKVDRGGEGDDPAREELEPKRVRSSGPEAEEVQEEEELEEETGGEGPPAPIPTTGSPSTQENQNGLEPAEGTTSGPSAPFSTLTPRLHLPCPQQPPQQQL
compound,measurement,setting,value
COCCn1cc(OC(C)=O)c2c1nc(C)n1c3ccccc3nc21,inhibition,[1],Active
COCCN1CCOc2nc3c(C)cccc3cc2C1,inhibition,[1],Active
CCOC(=O)c1csc(NC(=O)c2cc(C)on2)n1,inhibition,[1],Active
Cc1ccc2oc(=O)c(-c3nc4cnccc4[nH]3)cc2c1,inhibition,[2],inactive
same,Activity,[3],Active
same,inhibition,[4],inactive
same,IC50,[5],220 nM
same,inhibition,[6],Active
same,Activity,L02,Non-Toxic
same,inhibition,[7],inactive
same,inhibition,[1],Active
same,inhibition,[8],inactive
same,inhibition,[9],inactive
COc1ccc2oc(=O)c(-c3csc(C)n3)cc2c1,inhibition,[1],Active
